Data set [1] deals with Induced myeloid leukemia cell differentiation protein Mcl-1 (Homo sapiens, UniProt Q07820). Nature of the data set: Binding affinity to MCL-1 (unknown origin) assessed as dissociation constant incubated for 1 hrs by TR-FRET assay. In general terms: TR-FRET usually uses a lanthanide donor and a delayed reading to cut background.
The target of data set [2] is T1, Bcl-2-like protein 2 (Homo sapiens, UniProt Q92843).
T1 sequence (Q92843 whole entry): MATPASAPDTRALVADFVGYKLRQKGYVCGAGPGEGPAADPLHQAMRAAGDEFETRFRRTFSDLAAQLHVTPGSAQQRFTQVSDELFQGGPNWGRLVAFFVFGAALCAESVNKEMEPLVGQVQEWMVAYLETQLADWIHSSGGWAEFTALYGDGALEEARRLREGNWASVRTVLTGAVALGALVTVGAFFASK
Description: Binding affinity to BCL-W (unknown origin) assessed as dissociation constant incubated for 1 hrs by TR-FRET assay.

The subject of data set [3] is MOLT-4. Nature of the data set: Antiproliferative activity against Bcl-xl dependent human MOLT-4 cells assessed as reduction in cell viability by measuring effect concentration by CellTiter-Glo reagent based assay. It counts as functional.
Data set [4] concerns MEF. Description: Cytotoxicity against BAK/BAX knockout MEF cells assessed as reduction in cell viability incubated for 48 hrs by CellTiter-Glo cell vaibility assay. The data set is classed as toxicity, cell-based. The note with it: mouse. In general terms: Cellular ATP, detected with luciferase, serves as a proxy for viable cell number.
Data set [5] deals with MEF. Nature of the data set: Cytotoxicity against BAK knockout MEF cells assessed as reduction in cell viability incubated for 48 hrs by CellTiter-Glo cell vaibility assay. The data set is classed as toxicity, cell-based. The following applies: mouse.
The test system of data set [6] is MEF. Nature of the data set: Cytotoxicity against BAX knockout MEF cells assessed as reduction in cell viability incubated for 48 hrs by CellTiter-Glo cell vaibility assay. The data set is classed as toxicity, cell-based. The note with it: mouse.
Data set [7] concerns NCI-H889. Nature of the data set: Antiproliferative activity against human NCI-H889 assessed as reduction in cell viability incubated for 48 hrs by CellTiter-Glo cell vaibility assay. The following applies: NCI-H889, 48 h. It counts as functional, cell-based. Summed up: (§1)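 Tumour cell lines (SCLC panel and AML panel) exposed to increasing concentrations for 48 hours, then cell viability measured. Cell-killing EC50 taken from the concentration-response.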

Data set [8] has as its system NCI-H211. Description: Antiproliferative activity against human NCI-H211 assessed as reduction in cell viability incubated for 48 hrs by CellTiter-Glo cell vaibility assay. The data set is classed as functional, cell-based. The following applies: NCI-H211, 48 h. The gist of the method: as §1
In data set [9] the test system is NCI-H446. Nature of the data set: Antiproliferative activity against human NCI-H446 assessed as reduction in cell viability incubated for 48 hrs by CellTiter-Glo cell vaibility assay. The data set is classed as functional, cell-based. The following applies: NCI-H446, 48 h. The gist of the method:
as §1

Data set [10] has as its system NCI-H1048. Description: Antiproliferative activity against human NCI-H1048 assessed as reduction in cell viability incubated for 48 hrs by CellTiter-Glo cell vaibility assay. The following applies: NCI-H1048, 48 h. It counts as functional, cell-based. Summed up: as §1
For data set [11], the system named is NCI-H69. Nature of the data set: Antiproliferative activity against human NCI-H69 assessed as reduction in cell viability incubated for 48 hrs by CellTiter-Glo cell vaibility assay. The note with it: NCI-H69, 48 h. The data set is classed as functional, cell-based. Summed up:
as §1

Data set [12] has as its system NCI-H1417. Nature of the data set: Antiproliferative activity against human NCI-H1417 assessed as reduction in cell viability incubated for 48 hrs by CellTiter-Glo cell vaibility assay. The data set is classed as functional, cell-based. The following applies: NCI-H1417, 48 h. Summed up: as §1
The subject of data set [13] is DMS-79. Nature of the data set: Antiproliferative activity against human DMS 79 assessed as reduction in cell viability incubated for 48 hrs by CellTiter-Glo cell vaibility assay. The following applies: DMS-79, 48 h. The data set is classed as functional, cell-based. The gist of the method: as §1
The subject of data set [14] is GDM-1. Description: Antiproliferative activity against human GDM-1 assessed as reduction in cell viability incubated for 48 hrs by CellTiter-Glo cell vaibility assay. It counts as functional, cell-based. The note with it: GDM-1, 48 h. Summed up:
as §1

Data set [15] relates to EOL1. Description: Antiproliferative activity against human EOL1 assessed as reduction in cell viability incubated for 48 hrs by CellTiter-Glo cell vaibility assay. It counts as functional, cell-based. The following applies: EOL1, 48 h. The gist of the method: as §1
In data set [16] the test system is MOLM-13. Nature of the data set: Antiproliferative activity against human MOLM-13 assessed as reduction in cell viability incubated for 48 hrs by CellTiter-Glo cell vaibility assay. The data set is classed as functional, cell-based. The following applies: MOLM-13, 48 h. The gist of the method: as §1
In data set [17] the test system is HL-60. Description: Antiproliferative activity against human HL-60 assessed as reduction in cell viability incubated for 48 hrs by CellTiter-Glo cell vaibility assay. The data set is classed as functional, cell-based. The note with it: HL-60, 48 h. Summed up:
as §1

For data set [18], the system named is MV4-11. Nature of the data set: Antiproliferative activity against human MV4-11 assessed as reduction in cell viability incubated for 48 hrs by CellTiter-Glo cell vaibility assay. The note with it: MV4-11, 48 h. The data set is classed as functional, cell-based. The gist of the method: as §1
The subject of data set [19] is OCI-AML2. Nature of the data set: Antiproliferative activity against human OCI-AML2 assessed as reduction in cell viability incubated for 48 hrs by CellTiter-Glo cell vaibility assay. The data set is classed as functional, cell-based. The following applies: OCI-AML2, 48 h. The gist of the method: as §1
A short description of data set [20]: Antiproliferative activity against human MOLM16 assessed as reduction in cell viability incubated for 48 hrs by CellTiter-Glo cell vaibility assay. It counts as functional, cell-based, MOLM-16. The following applies: MOLM16, 48 h. The gist of the method: as §1
Data set [21] relates to OCI-AML-5. Nature of the data set: Antiproliferative activity against human OCI-AML5 assessed as reduction in cell viability incubated for 48 hrs by CellTiter-Glo cell vaibility assay. The data set is classed as functional, cell-based. The note with it: OCI-AML-5, 48 h. The gist of the method: as §1
The test system of data set [22] is THP-1. Nature of the data set: Antiproliferative activity against human THP-1 assessed as reduction in cell viability incubated for 48 hrs by CellTiter-Glo cell vaibility assay. It counts as functional, cell-based. The note with it: THP-1, 48 h. Summed up:
as §1

In data set [23] the test system is Kasumi 1. Nature of the data set: Antiproliferative activity against human Kasumi 1 assessed as reduction in cell viability incubated for 48 hrs by CellTiter-Glo cell vaibility assay. It counts as functional, cell-based. The following applies: Kasumi 1, 48 h. The gist of the method:
as §1

Data set [24] relates to KG-1. Description: Antiproliferative activity against human KG-1 assessed as reduction in cell viability incubated for 48 hrs by CellTiter-Glo cell vaibility assay. The data set is classed as functional, cell-based. The following applies: KG-1, 48 h. The gist of the method: as §1
Data set [25] in a line: Antiproliferative activity against human HNT-34 assessed as reduction in cell viability incubated for 48 hrs by CellTiter-Glo cell vaibility assay. It counts as functional, cell-based. The note with it: HNT-34, 48 h. Summed up: as §1
Data set [26] in a line: Antiproliferative activity against human PL-21 assessed as reduction in cell viability incubated for 48 hrs by CellTiter-Glo cell vaibility assay. The note with it: PL-21, 48 h. It counts as functional, cell-based. The gist of the method: as §1
The test system of data set [27] is SKM-1. Description: Antiproliferative activity against human SKM-1 assessed as reduction in cell viability incubated for 48 hrs by CellTiter-Glo cell vaibility assay. The following applies: SKM-1, 48 h. It counts as functional, cell-based. The gist of the method: as §1
A short description of data set [28]: Antiproliferative activity against human UKE-1 harboring JAK2 V617F mutant assessed as reduction in cell viability incubated for 48 hrs by CellTiter-Glo cell vaibility assay. The data set is classed as functional, cell-based. The following applies: UKE1, 48 h. Summed up:
as §1

In data set [29] the test system is SET-2. Description: Antiproliferative activity against human SET2 harboring JAK2 V617F mutant assessed as reduction in cell viability incubated for 48 hrs by CellTiter-Glo cell vaibility assay. The data set is classed as functional, cell-based. The following applies: SET-2, 48 h. The gist of the method: as §1
For data set [30], the system named is HEL. Nature of the data set: Antiproliferative activity against human HEL harboring JAK2 V617F mutant assessed as reduction in cell viability incubated for 48 hrs by CellTiter-Glo cell vaibility assay. The data set is classed as functional, cell-based. The gist of the method: as §1
The nature of data set [31]: Antiproliferative activity against human OCI-M2 assessed as reduction in cell viability incubated for 48 hrs by CellTiter-Glo cell vaibility assay. The data set is classed as functional, cell-based. The following applies: OCI-M2, 48 h. The gist of the method: as §1
Data set [32] is described as follows: Antiproliferative activity against human OCI-M1 assessed as reduction in cell viability incubated for 48 hrs by CellTiter-Glo cell vaibility assay. The data set is classed as functional, cell-based. The following applies: OCI-M1, 48 h. Summed up: as §1
The subject of data set [33] is OCI-AML-3. Description: Antiproliferative activity against human OCI-AML-3 assessed as reduction in cell viability incubated for 48 hrs by CellTiter-Glo cell vaibility assay. The note with it: OCI-AML-3, 48 h. It counts as functional, cell-based. The gist of the method: as §1
Data set [34] deals with NOMO-1. Nature of the data set: Antiproliferative activity against human NOMO-1 assessed as reduction in cell viability incubated for 48 hrs by CellTiter-Glo cell vaibility assay. It counts as functional, cell-based. The note with it: NOMO-1, 48 h. The gist of the method: as §1

Each structure is given as a SMILES string.

Chain of Induced myeloid leukemia cell differentiation protein Mcl-1 (Q07820 whole entry): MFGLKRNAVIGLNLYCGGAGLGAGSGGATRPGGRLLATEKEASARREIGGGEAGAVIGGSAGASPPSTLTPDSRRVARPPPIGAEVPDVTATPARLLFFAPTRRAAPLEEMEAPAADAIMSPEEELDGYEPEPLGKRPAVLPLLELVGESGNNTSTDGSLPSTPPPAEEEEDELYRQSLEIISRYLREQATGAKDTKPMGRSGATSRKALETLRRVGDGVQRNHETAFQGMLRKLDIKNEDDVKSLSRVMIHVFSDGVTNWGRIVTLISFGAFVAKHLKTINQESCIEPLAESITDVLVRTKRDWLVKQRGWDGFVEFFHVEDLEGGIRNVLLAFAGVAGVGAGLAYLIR

Turning to `Cc1c(-c2ccc(N3CCc4cccc(C(=O)Nc5nc6ccccc6s5)c4C3)nc2C(=O)O)cnn1CC12CC3CC(CC(C3)C1)C2`, the Ki (in general, a measure of affinity in units of concentration, obtained from inhibition or displacement) was determined as 142 nM in [1] and 4 nM in data set [2]. Further, the concentration for a half-maximal effect (EC50) – broadly, the concentration giving half of the maximal effect – in data set [3] worked out at 6 nM. Further, the Activity result in data set [4], in data set [5] and in data set [6] was “Non-Toxic” throughout.

Take `CN(C)CC#Cc1ccc(OCCCc2sc(N3CCc4cccc(C(=O)Nc5nc6ccccc6s5)c4C3)nc2C(=O)O)c(F)c1` [A-1155463]: the values for the inhibition constant Ki in data set [1] and in data set [2] were over 444 nM and 8 nM, respectively. The 50% effective concentration (EC50) is 70 nM in data set [3]; 6310 nM in [7]; 1350 nM in data set [8]; 200 nM in [9]; over 10000 nM in [10]; 3200 nM in [11]. In addition, the EC50 is 7 nM in [12]; 1440 nM in data set [13]; 1170 nM in [14]; 2250 nM in data set [15]; over 5000 nM in [16]; over 5000 nM in data set [17]. Moreover, the EC50 was over 5000 nM in data set [18]; over 5000 nM in [19]; over 5000 nM in [20]; over 5000 nM in data set [21]; over 5000 nM in [22]; 11 nM in [23]. In addition, the EC50 in data set [24] was over 5000 nM; in [25] it was 680 nM; in data set [26], over 5000 nM; in [27] it was over 5000 nM; in data set [28], 490 nM; in data set [29], 80 nM. For the same compound, the EC50 is 120 nM in data set [30]; 100 nM in data set [31]; 230 nM in data set [32]; over 5000 nM in data set [33]; over 5000 nM in data set [34]. Moreover, the Activity result in [4], in data set [5] and in [6] was “Non-Toxic” throughout.

In the case of `CC1(C)CCC(c2ccc(Cl)cc2)=C(CN2CCN(c3ccc(C(=O)NS(=O)(=O)c4ccc(N[C@H](CCN5CCOCC5)CSc5ccccc5)c(S(=O)(=O)C(F)(F)F)c4)cc3)CC2)C1` [NAVITOCLAX], in data set [2], the inhibition constant Ki was found to be 21 nM. Moreover, the EC50 in [7] is 53 nM; in [8], 100 nM; in data set [9], 850 nM; in data set [10] it was 900 nM; in [11], 180 nM; in [12], 100 nM. Also, the EC50 turned out to be 440 nM in [13]; 11 nM in data set [14]; 11 nM in data set [15]; 30 nM in [16]; 40 nM in data set [17]; 40 nM in data set [18]. For the same compound, the EC50 in data set [19] is 11 nM; in data set [20] it was 120 nM; in data set [21], 180 nM; in data set [22], 450 nM; in data set [23], 30 nM; in data set [24] it was 110 nM. The concentration for a half-maximal effect (EC50) in data set [25] came out at 30 nM; in data set [26] it was 190 nM; in [27], 240 nM; in data set [28], 50 nM; in data set [29] it was 60 nM; in data set [30] it was 70 nM. The EC50 was 160 nM in data set [31], 410 nM in data set [32], over 5000 nM in [33] and over 5000 nM in data set [34].

The values are drawn from ChEMBL document CHEMBL5705901, “Exploiting selective BCL-2 family inhibitors to dissect cell survival dependencies and define improved strategies for cancer therapy” (Sci Transl Med, 2015).
